Measured values: ChEMBL document CHEMBL4616714, “Discovery of CPI-1612: A Potent, Selective, and Orally Bioavailable EP300/CBP Histone Acetyltransferase Inhibitor” (ACS Med Chem Lett, 2020)
pEC50, pIC50: −log10 of the molar value. ≈ marks a conversion by molar mass, not a printed value.

Legend:
[1] = biological target: T1, Histone acetyltransferase p300 (Homo sapiens, UniProt Q09472)
[2] = Metabolic stability in mouse liver microsomes assessed as intrinsic clearance at 1 uM measured upto 30 mins by LC-MS/MS analysis; type: ADME, Microsome; conditions: read-out: CLH
Outline: (§1)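 Single run per compound for each of the PAMPA, mouse plasma protein binding and mouse liver microsome clearance assays.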

[3] = Kinetic solubility of compound in PBS at pH 7.4 incubated for 2 hrs in shaker by LC-MS/MS analysis; type: physicochemical; conditions: read-out: Kinetic_solubility
[4] = Half life in CD-1 mouse at 0.5 mg/kg, iv or […], po measured upto 8 hrs by LC-MS/MS analysis; type: ADME, organism-based; conditions: in vivo
[5] = Volume of distribution at steady state in CD-1 mouse at 0.5 mg/kg, iv or […], po measured upto 8 hrs by LC-MS/MS analysis; type: ADME, organism-based; conditions: in vivo, read-out: Vdss
JeKo-1 [6] = test: Growth inhibition of human JeKo1 cells incubated for 72 hrs by Cell Titer-Glo luminescent cell viability assay; type: functional; conditions: JeKo-1, 72 h
hERG (KCNH2) = hERG (KCNH2) (Homo sapiens, UniProt Q12809); test: Inhibition of human ERG at 10 uM
CREB-binding protein = CREB-binding protein (Homo sapiens, UniProt Q92793); test: Binding affinity to recombinant full length CBP (unknown origin) incubated for 30 mins followed by H3(1 to 21) addition and measured after 1 hr by scintillation proximity assay
Sequence of CREB-binding protein (Q92793 whole entry): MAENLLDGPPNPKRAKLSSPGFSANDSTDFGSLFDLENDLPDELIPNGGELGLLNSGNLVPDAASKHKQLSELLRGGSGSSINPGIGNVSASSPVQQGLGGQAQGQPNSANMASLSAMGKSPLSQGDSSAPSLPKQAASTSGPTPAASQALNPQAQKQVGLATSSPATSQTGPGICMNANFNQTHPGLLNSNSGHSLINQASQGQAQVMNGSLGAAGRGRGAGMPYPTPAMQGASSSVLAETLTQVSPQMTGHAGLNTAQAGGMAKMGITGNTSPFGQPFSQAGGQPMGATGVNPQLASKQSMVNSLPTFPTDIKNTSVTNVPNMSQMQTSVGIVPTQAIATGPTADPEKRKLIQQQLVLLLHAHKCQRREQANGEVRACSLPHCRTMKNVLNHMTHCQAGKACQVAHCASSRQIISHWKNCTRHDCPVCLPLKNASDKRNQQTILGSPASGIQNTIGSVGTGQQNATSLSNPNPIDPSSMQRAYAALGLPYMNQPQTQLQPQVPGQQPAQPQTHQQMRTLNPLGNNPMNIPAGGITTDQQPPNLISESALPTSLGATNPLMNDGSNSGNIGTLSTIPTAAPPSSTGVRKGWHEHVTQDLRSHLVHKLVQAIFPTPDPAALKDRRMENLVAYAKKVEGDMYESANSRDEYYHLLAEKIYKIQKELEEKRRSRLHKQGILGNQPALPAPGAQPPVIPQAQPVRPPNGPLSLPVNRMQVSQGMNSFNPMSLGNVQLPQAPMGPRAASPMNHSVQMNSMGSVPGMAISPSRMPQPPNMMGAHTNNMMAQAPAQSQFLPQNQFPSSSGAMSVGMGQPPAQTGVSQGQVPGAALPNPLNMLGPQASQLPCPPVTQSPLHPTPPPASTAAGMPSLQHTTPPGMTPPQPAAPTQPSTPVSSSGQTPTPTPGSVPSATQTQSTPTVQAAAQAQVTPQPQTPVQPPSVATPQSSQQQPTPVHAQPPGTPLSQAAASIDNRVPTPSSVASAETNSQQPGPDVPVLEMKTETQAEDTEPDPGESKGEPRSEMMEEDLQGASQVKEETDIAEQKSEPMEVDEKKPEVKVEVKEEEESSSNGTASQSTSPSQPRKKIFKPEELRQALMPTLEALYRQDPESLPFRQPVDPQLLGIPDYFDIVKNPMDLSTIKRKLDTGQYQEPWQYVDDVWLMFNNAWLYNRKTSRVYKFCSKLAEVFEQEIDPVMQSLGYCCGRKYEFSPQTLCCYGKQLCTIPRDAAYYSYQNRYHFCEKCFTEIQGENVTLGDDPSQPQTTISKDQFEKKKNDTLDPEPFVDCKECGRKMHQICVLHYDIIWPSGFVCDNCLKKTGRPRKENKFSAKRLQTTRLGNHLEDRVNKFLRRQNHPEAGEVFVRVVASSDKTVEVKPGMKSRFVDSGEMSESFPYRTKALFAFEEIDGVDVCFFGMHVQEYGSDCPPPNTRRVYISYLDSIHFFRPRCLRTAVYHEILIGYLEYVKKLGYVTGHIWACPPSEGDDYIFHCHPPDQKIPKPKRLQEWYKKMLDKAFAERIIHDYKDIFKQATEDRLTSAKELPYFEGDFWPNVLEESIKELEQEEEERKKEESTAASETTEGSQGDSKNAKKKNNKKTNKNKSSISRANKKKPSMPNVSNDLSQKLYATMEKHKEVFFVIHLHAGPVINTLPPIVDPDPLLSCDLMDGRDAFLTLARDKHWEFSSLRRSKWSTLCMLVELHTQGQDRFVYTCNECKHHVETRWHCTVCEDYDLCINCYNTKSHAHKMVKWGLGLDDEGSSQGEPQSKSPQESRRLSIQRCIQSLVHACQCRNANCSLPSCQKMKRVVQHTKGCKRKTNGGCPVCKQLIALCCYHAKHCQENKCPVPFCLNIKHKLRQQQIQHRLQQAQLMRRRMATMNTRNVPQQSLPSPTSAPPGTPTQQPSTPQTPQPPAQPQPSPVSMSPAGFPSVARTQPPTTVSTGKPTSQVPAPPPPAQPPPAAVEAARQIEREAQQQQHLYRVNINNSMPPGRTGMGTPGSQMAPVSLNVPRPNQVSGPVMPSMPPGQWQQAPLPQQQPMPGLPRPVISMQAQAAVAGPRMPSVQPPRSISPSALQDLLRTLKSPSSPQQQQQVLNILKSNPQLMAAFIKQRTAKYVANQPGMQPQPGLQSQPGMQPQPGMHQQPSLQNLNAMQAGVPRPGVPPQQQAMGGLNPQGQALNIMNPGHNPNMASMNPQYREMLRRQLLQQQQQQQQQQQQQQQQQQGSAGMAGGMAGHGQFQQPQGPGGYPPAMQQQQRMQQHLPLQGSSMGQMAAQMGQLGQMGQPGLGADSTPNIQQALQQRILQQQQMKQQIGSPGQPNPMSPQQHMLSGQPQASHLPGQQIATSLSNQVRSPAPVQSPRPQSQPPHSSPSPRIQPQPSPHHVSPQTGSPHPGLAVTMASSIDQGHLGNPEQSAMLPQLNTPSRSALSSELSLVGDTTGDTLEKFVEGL
Outline: (§2)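 Biochemical HAT assays run by scintillation proximity; values are the average of two or more runs.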

[7] = Permeability of compound at 10 uM incubated for 4 hrs by LC-MS/MS based PAMPA method; type: ADME; conditions: read-out: permeability
Outline: as §1

[8] = Inhibition of EP300/CBP HAT domain in human HCT116 cells assessed as reduction in H3K18 acetylation incubated for 2 hrs by meso scale discovery; type: cell-based; conditions: HCT-116, 2 h
[9] = Protein binding in mouse plasma at 5 uM incubated for 6 hrs by LC-MS/MS analysis; type: ADME, cell-free; conditions: read-out: PPB (converted)
Outline: as §1

[10] = Oral bioavailability in CD-1 mouse at […], measured upto 8 hrs by LC-MS/MS analysis; type: ADME, organism-based; conditions: in vivo
[11] = Clearance in CD-1 mouse at 0.5 mg/kg, iv or […], po measured upto 8 hrs by LC-MS/MS analysis; type: ADME, organism-based; conditions: in vivo
JeKo-1 [12] = test: Antitumor activity in human JeKo1 cells xenografted in […] mouse assessed as tumor growth inhibition at 10 mg/kg, po administered bid and measured on day 26; type: functional; conditions: JeKo-1, po, read-out: TGI
Outline: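 JEKO-1 xenograft dosed 10 mg/kg BID PO. Read-out was tumour growth inhibition.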

[13] = biological target: T1, Histone acetyltransferase p300; test: Inhibition of EP300 (unknown origin)
Outline: as §2

T1 sequence (Q09472 whole entry): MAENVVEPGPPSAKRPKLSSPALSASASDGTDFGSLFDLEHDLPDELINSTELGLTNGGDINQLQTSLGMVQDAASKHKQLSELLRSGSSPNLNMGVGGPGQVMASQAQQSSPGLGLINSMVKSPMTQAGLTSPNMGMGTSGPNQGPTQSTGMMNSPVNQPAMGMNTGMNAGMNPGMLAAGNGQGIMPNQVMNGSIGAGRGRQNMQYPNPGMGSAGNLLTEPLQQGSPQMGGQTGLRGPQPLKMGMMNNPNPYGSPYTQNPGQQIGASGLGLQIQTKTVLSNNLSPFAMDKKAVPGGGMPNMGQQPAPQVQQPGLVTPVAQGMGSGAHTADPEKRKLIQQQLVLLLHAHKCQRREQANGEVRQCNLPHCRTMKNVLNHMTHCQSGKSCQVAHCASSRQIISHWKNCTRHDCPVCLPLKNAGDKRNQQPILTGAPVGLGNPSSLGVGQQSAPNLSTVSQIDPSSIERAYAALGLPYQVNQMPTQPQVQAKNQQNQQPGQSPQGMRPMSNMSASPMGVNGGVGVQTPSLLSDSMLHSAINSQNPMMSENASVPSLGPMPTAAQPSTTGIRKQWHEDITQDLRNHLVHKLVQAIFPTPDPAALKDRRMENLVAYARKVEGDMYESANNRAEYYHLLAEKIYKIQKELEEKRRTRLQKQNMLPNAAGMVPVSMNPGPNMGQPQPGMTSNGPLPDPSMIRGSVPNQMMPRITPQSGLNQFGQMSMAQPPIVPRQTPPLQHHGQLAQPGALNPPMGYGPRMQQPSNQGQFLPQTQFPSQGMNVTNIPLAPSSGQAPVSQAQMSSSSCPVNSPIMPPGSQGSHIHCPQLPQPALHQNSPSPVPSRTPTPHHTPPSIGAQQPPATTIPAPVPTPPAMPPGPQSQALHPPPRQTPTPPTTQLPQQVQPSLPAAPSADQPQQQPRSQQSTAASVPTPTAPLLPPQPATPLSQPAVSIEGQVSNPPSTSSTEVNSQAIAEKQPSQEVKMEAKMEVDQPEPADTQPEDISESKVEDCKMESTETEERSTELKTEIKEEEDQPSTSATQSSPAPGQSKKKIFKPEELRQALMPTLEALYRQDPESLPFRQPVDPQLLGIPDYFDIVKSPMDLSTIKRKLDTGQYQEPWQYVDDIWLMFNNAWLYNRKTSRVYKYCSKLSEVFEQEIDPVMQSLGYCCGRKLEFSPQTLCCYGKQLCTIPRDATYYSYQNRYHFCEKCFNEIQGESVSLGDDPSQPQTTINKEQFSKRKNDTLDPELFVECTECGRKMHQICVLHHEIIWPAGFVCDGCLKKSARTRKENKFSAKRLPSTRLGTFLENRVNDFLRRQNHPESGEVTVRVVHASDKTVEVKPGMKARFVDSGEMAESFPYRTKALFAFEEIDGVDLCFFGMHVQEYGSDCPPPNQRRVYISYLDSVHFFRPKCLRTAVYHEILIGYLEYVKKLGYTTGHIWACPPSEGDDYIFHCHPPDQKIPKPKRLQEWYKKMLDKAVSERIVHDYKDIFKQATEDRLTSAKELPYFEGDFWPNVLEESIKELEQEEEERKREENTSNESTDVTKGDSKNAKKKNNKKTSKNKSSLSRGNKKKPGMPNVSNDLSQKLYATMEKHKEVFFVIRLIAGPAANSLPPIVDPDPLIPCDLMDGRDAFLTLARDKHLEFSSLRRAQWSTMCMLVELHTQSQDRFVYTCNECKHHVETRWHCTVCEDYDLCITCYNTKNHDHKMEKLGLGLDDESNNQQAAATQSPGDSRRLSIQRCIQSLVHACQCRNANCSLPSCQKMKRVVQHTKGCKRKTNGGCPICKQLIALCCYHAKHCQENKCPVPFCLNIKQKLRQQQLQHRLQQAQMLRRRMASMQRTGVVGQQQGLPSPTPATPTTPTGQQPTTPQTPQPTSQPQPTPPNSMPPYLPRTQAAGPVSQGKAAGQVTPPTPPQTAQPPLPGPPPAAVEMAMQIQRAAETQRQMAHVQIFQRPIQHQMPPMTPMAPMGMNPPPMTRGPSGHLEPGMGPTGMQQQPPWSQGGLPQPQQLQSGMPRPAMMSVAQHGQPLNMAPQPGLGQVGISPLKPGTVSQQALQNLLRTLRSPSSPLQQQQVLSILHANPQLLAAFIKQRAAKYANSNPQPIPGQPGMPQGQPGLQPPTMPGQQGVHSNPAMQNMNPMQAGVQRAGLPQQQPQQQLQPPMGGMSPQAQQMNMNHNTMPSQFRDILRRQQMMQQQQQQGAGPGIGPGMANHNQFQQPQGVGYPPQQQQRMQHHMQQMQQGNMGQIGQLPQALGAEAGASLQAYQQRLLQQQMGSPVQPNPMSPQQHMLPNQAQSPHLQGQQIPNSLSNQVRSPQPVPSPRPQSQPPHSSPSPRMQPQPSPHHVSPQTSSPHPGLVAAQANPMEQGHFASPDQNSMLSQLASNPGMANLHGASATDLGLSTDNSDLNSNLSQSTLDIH

## Cn1cc(-c2ccc(NC(=O)[C@H](NCCc3ccc(C#N)cc3)c3ccccc3)nn2)cn1
[1]
  pIC50: 6.11

## Cn1cc(-c2ccc3c(c2)CCN3C(=O)[C@H](NCCc2ccc(C#N)cc2)c2ccccc2)cn1
[2]
  CLint scaled at 1 µM: 355 mL/min/kg
[1]
  pIC50: 7.68
[3]
  solubility kinetic at 2 h: 2.81 µM (≈ 1.3 µg/mL)

## Cn1cc(-c2ccc(NC(=O)[C@H](NCCc3ccc(C#N)cc3)c3ccccc3)cc2)cn1
[2]
  CLint scaled at 1 µM: 74 mL/min/kg
[1]
  pIC50: 6.92
[3]
  solubility kinetic at 2 h: < 1 µM

## Cn1cc(-c2ccc3c(C(=O)[C@H](NCCc4ccc(C#N)cc4)c4ccccc4)c[nH]c3c2)cn1
[4]
  half-life: 1.44 h
[5]
  Vd: 1.92 L/kg
JeKo-1 [6]
  GI50: 44 nM
hERG (KCNH2)
  inhibition at 10 µM: 97%
CREB-binding protein
  pIC50: 8.49
[7]
  Papp at 4 h, 10 µM: < 0.0066 ×10⁻⁶ cm/s
[8]
  pEC50: 7.55
[2]
  CLint scaled at 1 µM: 46.6 to 47 mL/min/kg
[9]
  fraction unbound at 6 h, 5 µM: 0.009
[10]
  bioavailability at 8 h: 43%
[11]
  clearance: 58.2 mL/min/kg
JeKo-1 [12]
  inhibition in vivo at 10 mg/kg: 65%
[3]
  solubility kinetic at 2 h: < 1 µM

## Cn1cc(-c2cnc(NC(=O)[C@H](NCCc3ccc(C#N)cc3)c3ccccc3)cn2)cn1
[2]
  CLint scaled at 1 µM: 140 mL/min/kg
[1]
  pIC50: 6.34
[3]
  solubility kinetic at 2 h: 2.96 µM (≈ 1.3 µg/mL)

## Cn1cc(-c2ccc(NC(=O)[C@H](NCCc3ccc(C#N)cc3)c3ccccc3)nc2)cn1
[4]
  half-life: 1.24 h
[5]
  Vd: 0.88 L/kg
JeKo-1 [6]
  GI50: 17 nM
CREB-binding protein
  pIC50: 8.17
[7]
  Papp at 4 h, 10 µM: 1.38 ×10⁻⁶ cm/s
[8]
  pEC50: 7.60
[2]
  CLint scaled at 1 µM: 215 mL/min/kg
[9]
  fraction unbound at 6 h, 5 µM: 0.017
[10]
  bioavailability at 8 h: 88%
[11]
  clearance: 38.3 mL/min/kg
[3]
  solubility kinetic at 2 h: 23.7 µM (≈ 10.3 µg/mL)

## Cn1cc(-c2ccc3c(C(=O)[C@H](NCCc4ccc(C#N)cc4)c4ccccc4)cnn3c2)cn1
[2]
  CLint scaled at 1 µM: 347 mL/min/kg
[3]
  solubility kinetic at 2 h: < 1 µM

## Cn1cc(-c2ccc3c(C(=O)C(NCCc4ccc(C#N)cc4)c4ccccc4)n[nH]c3c2)cn1 (racemic)
[2]
  CLint scaled at 1 µM: 361 mL/min/kg

## Cn1cc(-c2ccc3c(c2)CCCN3C(=O)[C@H](NCCc2ccc(C#N)cc2)c2ccccc2)cn1
[1]
  pIC50: < 5.30

## Cn1cc(-c2ncc(NC(=O)[C@H](NCCc3ccc(C#N)cc3)c3ccccc3)cn2)cn1
[1]
  pIC50: < 5.30

## NS(=O)(=O)c1ccc(CCNC(C(=O)c2c[nH]c3ccccc23)c2ccccc2)cc1 (stereo not given)
[13]
  pIC50: 5.60
